In ChEMBL document CHEMBL1149161, “Design, synthesis, and biological evaluation of substituted 2-cyclohexyl-4-phenyl-1H-imidazoles: potent and selective neuropeptide Y Y5-receptor antagonists” (J Med Chem, 2004):

Experiments:
[1] = Inhibition of […] binding to recombinant human chimeric NPY5/NPY1 receptor expressed in Sf9 cells
Method in brief: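 Membranes from Sf9 cells expressing the human chimeric NPY5/NPY1 receptor, in 50 mM Tris-HCl pH 7.4 with 5 mM KCl, 120 mM NaCl, 2 mM CaCl2, 1 mM MgCl2 and 0.1% BSA. Membranes (5–50 µg) competed against 0.050 nM porcine [125I]PYY for 2 h at room temperature. Nonspecific binding was defined with 1 µM human NPY. Filtration and gamma counting followed; Ki came from a Hill fit; mean of n = 2-3 ± SEM.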

[2] = Maximum plasma concentration after oral dosing in rat; format: ADME, organism-based; design: route oral
Method in brief: (§1)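 Sprague–Dawley rats received a single 20 mg/kg oral gavage dose in 20% vitamin E/water (n = 3). Blood was sampled from predose to 24 h. Heparinized plasma was precipitated with acetonitrile and analyzed by LC. Bioavailability was set against a 3 mg/kg iv dose (n = 2).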

[3] = Oral half life of the compound; format: ADME, organism-based; settings: in vivo; method in brief: as §1
[4] = Volume of distribution at steady state; format: ADME, organism-based; settings: in vivo; read-out: Vss
Method in brief: (§2)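 Sprague–Dawley rats received a single 3 mg/kg iv catheter dose in 50% PEG/water (n = 2). Blood was sampled at predose and from 5 min to 24 h. Heparinized plasma was precipitated with acetonitrile and analyzed by LC.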

[5] = Plasma clearance of the compound; format: ADME, organism-based; method in brief: as §2
Rattus norvegicus = experiment: Oral bioavailability after peroral administration in rats; format: organism-based; method in brief: as §1
COS-7 = experiment: Percentage block at hERG Voltage-gated potassium channel (subunit Kv11.1) expressed in COS7 cells by electrophysiological whole cell assay (300 nM); format: cell-based; settings: Homo sapiens

Row | SMILES | Ki [1] [nM] | further results
1 | FC(F)(F)c1cccc(-c2c[nH]c(-c3ccccc3)n2)c1 | 2.5 | 
2 | O=C(NCCCO)[C@H]1CC[C@H](c2nc(-c3cccc(C(F)(F)F)c3)c[nH]2)CC1 | 185 | 
3 | CC(C)(CO)NC(=O)[C@H]1CC[C@H](c2nc(-c3cccc(C(F)(F)F)c3)c[nH]2)CC1 | 2.8 | Cmax [2]: 714 ng/mL; half-life [3]: 780 min; Vd [4]: 6 L/kg; clearance [5]: 50 mL/min/kg; bioavailability (Rattus norvegicus): 36%
4 | CC(=O)CNC(=O)[C@H]1CC[C@H](c2nc(-c3cccc(Br)c3)c[nH]2)CC1 | 10 | 
5 | O=C(NS(=O)(=O)c1ccccc1)[C@H]1CC[C@H](c2nc(-c3cccc(C(F)(F)F)c3)c[nH]2)CC1 | 31 | 
6 | COCCNC(=O)[C@H]1CC[C@H](c2nc(-c3cccc(C(F)(F)F)c3)c[nH]2)CC1 | 99 | 
7 | CC(=O)NNC(=O)[C@H]1CC[C@H](c2nc(-c3cccc(C(F)(F)F)c3)c[nH]2)CC1 | 1.4 | 
8 | CN(C[C@H]1CC[C@H](c2nc(-c3cccc(C(F)(F)F)c3)c[nH]2)CC1)S(=O)(=O)c1ccccc1 | 1.3 | inhibition (COS-7): 85%
9 | FC(F)(F)c1cccc(-c2c[nH]c(C3CCCCC3)n2)c1 | 6 | 
10 | C[C@@H](O)CNC(=O)[C@H]1CC[C@H](c2nc(-c3cccc(C(F)(F)F)c3)c[nH]2)CC1 | 8 | 
11 | O=S(=O)(NC[C@H]1CC[C@H](c2nc(-c3cccc(C(F)(F)F)c3)c[nH]2)CC1)c1ccccc1 | 0.2 | inhibition (COS-7): 87%
12 | O=C(NCCO)[C@H]1CC[C@H](c2nc(-c3cccc(C(F)(F)F)c3)c[nH]2)CC1 | 11 | 
13 | C[C@H](O)CNC(=O)[C@H]1CC[C@H](c2nc(-c3cccc(C(F)(F)F)c3)c[nH]2)CC1 | 31 | 
14 | NCCNC(=O)[C@H]1CC[C@H](c2nc(-c3cccc(C(F)(F)F)c3)c[nH]2)CC1 | 915 | 
